The text below walks through data of ChEMBL document CHEMBL1765016, “Indolylarylsulfones as HIV-1 non-nucleoside reverse transcriptase inhibitors: new cyclic substituents at indole-2-carboxamide” (J Med Chem, 2011).

System in the first data set: not listed separately
As to the kind of experiment: Cytotoxicity against human CEM cells by coulter counter analysis. As to conditions: CEM (CCRF-CEM) cells. It counts as cell-based. In outline:
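Mock-infected CEM cultures with compound, cell number counted by Coulter counter as percent of untreated control. CC₅₀ (50% reduction in proliferation) was read from plots against concentration. Values are means of two experiments in triplicate.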
On to `Cc1cc(C)cc(S(=O)(=O)c2c(C(=O)NCN3CCOCC3)[nH]c3ccc(Cl)cc23)c1`, for which the CC50 came out at 11000 nM. That is a double-digit micromolar value.
Same read-out and setting: for `Cc1cc(C)cc(S(=O)(=O)c2c(C(=O)NCN3CCCC3)[nH]c3ccc(Cl)cc23)c1` the value was 11000 nM.

Another data set has as its target Human immunodeficiency virus type 1 reverse transcriptase (Human immunodeficiency virus 1, UniProt Q72547, Y181I). As to the kind of experiment: Inhibition of HIV1 reverse transcriptase Y181I mutant expressed in Escherichia coli assessed as incorporation of [3H]dTTP into poly(rA)/oligo(dT) by scintillation counting.
Details: not given
In outline:
(§1)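 The RT was recombinant p66(His)/p51 heterodimer, mutant form, expressed in E. coli. TCA-precipitable radioactivity on GF/C filters was read by scintillation. IC50 is the concentration giving 50% inhibition.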
As to `Cc1cc(C)cc(S(=O)(=O)c2c(C(=O)NCN3CCOCC3)[nH]c3ccc(Cl)cc23)c1`, the half-maximal inhibitory concentration (IC50) stood at 5480 nM.
The same measure, in the same setting: the value for `Cc1cc(C)cc(S(=O)(=O)c2c(C(=O)NCN3CCCC3)[nH]c3ccc(Cl)cc23)c1` was 442 nM.

A further data set deals with Human immunodeficiency virus 1. In words: Antiviral activity against HIV1 harboring reverse transcriptase Y188L mutant infected in human MT-4 cells assessed as inhibition of virus-induced cytopathicity after 4 days by MTT assay. Format: functional, organism-based. The following applies: Human immunodeficiency virus 1, MT4, 96 h. In outline: (§2)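 MT-4 cells at 1 × 10⁵ cells/mL were infected with RT-mutant HIV-1 at a multiplicity of infection of 0.02. They were plated at once with serial compound dilutions (DMSO stocks of 50 mM or higher). […] Virus stocks had been titrated in MT-4 cells as CCID50.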
On the technique in general: Cytopathic effects are the visible damage that an infection or toxin causes in cultured cells.
Consider `Cc1cc(C)cc(S(=O)(=O)c2c(C(=O)NCN3CCOCC3)[nH]c3ccc(Cl)cc23)c1`, for which the 50% effective concentration (EC50) was 440 nM.

For the next data set, the system named is Human immunodeficiency virus 1. In words: Antiviral activity against HIV1 group O BCF06 infected in PHA-stimulated human PBMC assessed as inhibition p24 production after 10 to 12 days by ELISA. It counts as functional, organism-based. The following applies: Human immunodeficiency virus 1, group O BCF06. In outline: (§3)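 PHA-stimulated (2 μg/mL, 3 days, 37 °C) donor PBMC blasts, washed in PBS, seeded 0.5 × 10⁶ cells/well in RPMI 1640 with 10% fetal calf serum and IL-2 (25 units/mL) containing varying compound concentrations; virus added at 250 pg p24/mL final. Supernatant collected days 10-12 and assayed for HIV-1 core antigen.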
A general note: An ELISA detects its analyte on a solid surface through an enzyme-linked reagent.
On to `Cc1cc(C)cc(S(=O)(=O)c2c(C(=O)NCN3CCOCC3)[nH]c3ccc(Cl)cc23)c1`, for which the EC50 amounted to 0.9 nM.
Same read-out and setting: for `Cc1cc(C)cc(S(=O)(=O)c2c(C(=O)NCN3CCCC3)[nH]c3ccc(Cl)cc23)c1` the value was 0.2 nM.

Another data set has as its system Human immunodeficiency virus 1. In words: Antiviral activity against HIV1 clade B BaL infected in PHA-stimulated human PBMC assessed as inhibition of p24 production after 10 to 12 days by ELISA. Format: functional, organism-based. As to conditions: Human immunodeficiency virus 1, clade B BaL. In outline:
as §3
In the case of `Cc1cc(C)cc(S(=O)(=O)c2c(C(=O)NCN3CCOCC3)[nH]c3ccc(Cl)cc23)c1`, the EC50 worked out at 0.1 nM.
On the same count and under the same terms, for `Cc1cc(C)cc(S(=O)(=O)c2c(C(=O)NCN3CCCC3)[nH]c3ccc(Cl)cc23)c1` the value was 0.1 nM.

For a further data set, the target named is Human immunodeficiency virus type 1 reverse transcriptase (Human immunodeficiency virus 1, UniProt Q72547, L100I). As to the kind of experiment: Inhibition of HIV1 reverse transcriptase L100I mutant expressed in Escherichia coli assessed as incorporation of [3H]dTTP into poly(rA)/oligo(dT) by scintillation counting.
Details: not given
In outline: as §1
Take `Cc1cc(C)cc(S(=O)(=O)c2c(C(=O)NCN3CCOCC3)[nH]c3ccc(Cl)cc23)c1`: the IC50 was determined as 117 nM.
On the same count and under the same terms, for `Cc1cc(C)cc(S(=O)(=O)c2c(C(=O)NCN3CCCC3)[nH]c3ccc(Cl)cc23)c1` the value was 26 nM.

The next data set has as its target Human immunodeficiency virus type 1 reverse transcriptase (Human immunodeficiency virus 1, UniProt Q72547, K103N). As to the kind of experiment: Inhibition of HIV1 reverse transcriptase K103N mutant expressed in Escherichia coli assessed as incorporation of [3H]dTTP into poly(rA)/oligo(dT) by scintillation counting.
Details: not given
In outline: as §1
Turning to `Cc1cc(C)cc(S(=O)(=O)c2c(C(=O)NCN3CCOCC3)[nH]c3ccc(Cl)cc23)c1`, the IC50 is 512 nM.
As for `Cc1cc(C)cc(S(=O)(=O)c2c(C(=O)NCN3CCCC3)[nH]c3ccc(Cl)cc23)c1`, the half-inhibitory concentration (IC50) was 96 nM.

Another data set concerns Human immunodeficiency virus 1. In words: Antiviral activity against wild type HIV1 3B infected in human CEM cells assessed as inhibition of virus-induced cytopathicity after 4 days by microscopic analysis. The following applies: Human immunodeficiency virus 1, 3B, CCRF-CEM, 96 h. Format: functional, organism-based. In outline:
(§4)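 CEM cells (~3 × 10⁵ cells/mL) infected with ~100 CCID₅₀ virus per mL, seeded into wells with compound dilutions. Syncytia (giant cell) formation scored microscopically after 4 days at 37 °C. EC₅₀ is the concentration protecting cells by 50%. Values are means of two experiments in triplicate.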
For the molecule `Cc1cc(C)cc(S(=O)(=O)c2c(C(=O)NCN3CCOCC3)[nH]c3ccc(Cl)cc23)c1`, the EC50 is 1.9 nM.
Turning to `Cc1cc(C)cc(S(=O)(=O)c2c(C(=O)NCN3CCCC3)[nH]c3ccc(Cl)cc23)c1`, the EC50 was 3.3 nM.

A further data set relates to Human immunodeficiency virus 1. As to the kind of experiment: Antiviral activity against wild type HIV1 3B infected in human MT-4 cells assessed as inhibition of virus-induced cytopathicity after 4 days by MTT assay. It counts as functional, organism-based. The following applies: Human immunodeficiency virus 1, 3B, MT4, 96 h. In outline: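 MT-4 cells at 1 × 10⁵ cells/mL, infected at MOI 0.02 (virus titrated as CCID₅₀ in MT-4), dispensed immediately onto serial compound concentrations (DMSO stocks ≥50 mM). Viable cells counted by MTT after 4 days at 37 °C. EC₅₀ is the concentration giving 50% protection of cell viability. Values are means of at least three experiments.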
Consider `Cc1cc(C)cc(S(=O)(=O)c2c(C(=O)NCN3CCOCC3)[nH]c3ccc(Cl)cc23)c1`, for which the half-maximal effective concentration (EC50) came out at 3.2 nM.

The subject of the next data set is Human immunodeficiency virus 1. As to the kind of experiment: Antiviral activity against HIV1 harboring reverse transcriptase L100I mutant infected in human MT-4 cells assessed as inhibition of virus-induced cytopathicity after 4 days by MTT assay. As to conditions: Human immunodeficiency virus 1, MT4, 96 h. Format: functional, organism-based. In outline: as §2
Turning to `Cc1cc(C)cc(S(=O)(=O)c2c(C(=O)NCN3CCOCC3)[nH]c3ccc(Cl)cc23)c1`, the EC50 was found to be 8 nM.

System in the next data set: not listed separately
As to the kind of experiment: Selectivity index, CC50 for human CEM cells to IC50 for HIV1 3B. It counts as functional, CCRF-CEM.
Details: not given
In outline: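 Ratio of CC₅₀ (Coulter count, mock-infected CEM) to EC₅₀ (CEM, HIV-1 IIIB, microscopic syncytia scoring at day 4).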
For `Cc1cc(C)cc(S(=O)(=O)c2c(C(=O)NCN3CCOCC3)[nH]c3ccc(Cl)cc23)c1`, the “Selectivity Index” value is on record as 5789.
Consider `Cc1cc(C)cc(S(=O)(=O)c2c(C(=O)NCN3CCCC3)[nH]c3ccc(Cl)cc23)c1`, for which the “Selectivity Index” value is on record as 3333.

In a further data set the test system is Human immunodeficiency virus 1. In words: Antiviral activity against HIV1 clade A UG273 infected in PHA-stimulated human PBMC assessed as inhibition of p24 production after 10 to 12 days by ELISA. As to conditions: Human immunodeficiency virus 1, clade A UG273. Format: functional, organism-based. In outline:
as §3
In the case of `Cc1cc(C)cc(S(=O)(=O)c2c(C(=O)NCN3CCOCC3)[nH]c3ccc(Cl)cc23)c1`, the EC50 was found to be 0.1 nM.
On the same count and under the same terms, for `Cc1cc(C)cc(S(=O)(=O)c2c(C(=O)NCN3CCCC3)[nH]c3ccc(Cl)cc23)c1` the value was 0.1 nM.

In another data set the target is Human immunodeficiency virus type 1 reverse transcriptase (Human immunodeficiency virus 1, UniProt Q72547). As to the kind of experiment: Inhibition of HIV1 wild type reverse transcriptase expressed in Escherichia coli assessed as incorporation of [3H]dTTP into poly(rA)/oligo(dT) by scintillation counting.
Details: not given
In outline:
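Template was poly(rA)/oligo(dT) 10:1 (0.3 μM 3′-OH ends) with 10 μM [³H]dTTP, at 37 °C. TCA-precipitable counts were taken on GF/C filters. IC₅₀ is 50% inhibition of RT activity.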
Take `Cc1cc(C)cc(S(=O)(=O)c2c(C(=O)NCN3CCOCC3)[nH]c3ccc(Cl)cc23)c1`: the IC50 is 54 nM.
As to `Cc1cc(C)cc(S(=O)(=O)c2c(C(=O)NCN3CCCC3)[nH]c3ccc(Cl)cc23)c1`, the IC50 came out at 12 nM.

Another data set has as its system Human immunodeficiency virus 1. In words: Antiviral activity against HIV1 clade C DJ259 infected in PHA-stimulated human PBMC assessed as inhibition of p24 production after 10 to 12 days by ELISA. As to conditions: Human immunodeficiency virus 1, clade C DJ259. Format: functional, organism-based. In outline: as §3
Take `Cc1cc(C)cc(S(=O)(=O)c2c(C(=O)NCN3CCOCC3)[nH]c3ccc(Cl)cc23)c1`: the EC50 amounted to 0.5 nM.
In the case of `Cc1cc(C)cc(S(=O)(=O)c2c(C(=O)NCN3CCCC3)[nH]c3ccc(Cl)cc23)c1`, the EC50 was 0.1 nM.

In another data set the test system is Human immunodeficiency virus 1. As to the kind of experiment: Antiviral activity against HIV1 harboring reverse transcriptase Y181C mutant infected in human MT-4 cells assessed as inhibition of virus-induced cytopathicity after 4 days by MTT assay. Format: functional, organism-based. As to conditions: Human immunodeficiency virus 1, MT4, 96 h. In outline:
as §2
`Cc1cc(C)cc(S(=O)(=O)c2c(C(=O)NCN3CCOCC3)[nH]c3ccc(Cl)cc23)c1`: the EC50 came out at 23 nM.

In a further data set the test system is Human immunodeficiency virus 1. As to the kind of experiment: Antiviral activity against HIV1 clade A/E ID12 infected in PHA-stimulated human PBMC assessed as inhibition of p24 production after 10 to 12 days by ELISA. It counts as functional, organism-based. The following applies: Human immunodeficiency virus 1, clade A/E ID12. In outline:
as §3
In the case of `Cc1cc(C)cc(S(=O)(=O)c2c(C(=O)NCN3CCOCC3)[nH]c3ccc(Cl)cc23)c1`, the 50% effective concentration (EC50) was 0.3 nM.
Still for that read-out and setting: the value for `Cc1cc(C)cc(S(=O)(=O)c2c(C(=O)NCN3CCCC3)[nH]c3ccc(Cl)cc23)c1` was 0.3 nM.

A further data set has as its system Human immunodeficiency virus 1. As to the kind of experiment: Antiviral activity against HIV1 harboring reverse transcriptase E138K mutant infected in human MT-4 cells assessed as inhibition of virus-induced cytopathicity after 4 days by MTT assay. It counts as functional, organism-based. The following applies: Human immunodeficiency virus 1, MT4, 96 h. In outline:
as §2
Consider `Cc1cc(C)cc(S(=O)(=O)c2c(C(=O)NCN3CCOCC3)[nH]c3ccc(Cl)cc23)c1`, for which the EC50 was 14 nM.

The next data set has as its system Human immunodeficiency virus 1. As to the kind of experiment: Antiviral activity against […] harboring reverse transcriptase K103N mutant infected in human MT-4 cells assessed as inhibition of virus-induced cytopathicity after 4 days by MTT assay. It counts as functional, organism-based. As to conditions: Human immunodeficiency virus 1, MT4, 96 h. In outline:
as §2
For the molecule `Cc1cc(C)cc(S(=O)(=O)c2c(C(=O)NCN3CCOCC3)[nH]c3ccc(Cl)cc23)c1`, the EC50 worked out at 11 nM.

The test system of a further data set is Human immunodeficiency virus 2. In words: Antiviral activity against HIV2 isolate ROD infected in human CEM cells assessed as inhibition of virus-induced cytopathicity after 4 days by microscopic analysis. It counts as functional, organism-based. As to conditions: Human immunodeficiency virus 2, ISOLATE ROD, CCRF-CEM, 96 h. In outline: as §4
Regarding `Cc1cc(C)cc(S(=O)(=O)c2c(C(=O)NCN3CCOCC3)[nH]c3ccc(Cl)cc23)c1`, the EC50 was more than 2000 nM.
On the same count and under the same terms, for `Cc1cc(C)cc(S(=O)(=O)c2c(C(=O)NCN3CCCC3)[nH]c3ccc(Cl)cc23)c1` the value was more than 2000 nM.

What is called CC50 is the concentration at which the toxic effect on the cells reaches its halfway point. A higher CC50 goes with better tolerance by the cells. A word on the IC50: it is the concentration that gives 50% inhibition. A word on the EC50: it is the midpoint of the concentration-response curve.
